Source: ChEMBL document CHEMBL1141351, “Inhibitors of osteoclast differentiation from Cephalotaxus koreana” (J Nat Prod, 2007)

Assays:
Osteoclast [1] = test: Inhibition of ICR mouse osteoclast differentiation at 0.1 ug/mL; type: functional
Outline: (§1)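 Co-culture of bone marrow cells (femora, 6-week-old ddY mice; 2.5×10^5 cells/cm²) with calvarial osteoblastic cells (newborn ICR mice, collagenase digestion; 4 × 10⁴ cells/cm²) in α-MEM/10% FBS with 1,25(OH)₂D₃ (1 × 10⁻⁸ M) and dexamethasone (1 × 10⁻⁷ M). DMSO stocks (2 mg/mL) were filter-sterilized and added at 0.1 or 1.0 μg/mL. Medium was changed every 2 days. On day 6, cells were formaldehyde-fixed and TRAP-stained. TRAP(+) multinucleated cells with >6–7 nuclei were counted. Results are % inhibition versus control, as mean ± SD of three replicates, with Student's t-test.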

Osteoclast [2] = test: Inhibition of ICR mouse osteoclast differentiation at 1.0 ug/mL; type: functional; outline: as §1
Osteoclast [3] = test: Induction of mouse osteoclast apoptosis; type: functional, cell-based

| Compound | inhibition at 0.1 µg/mL (Osteoclast [1]) [%] | inhibition at 1 µg/mL (Osteoclast [2]) [%] | IC50 (Osteoclast [3]) [µM] |
| --- | --- | --- | --- |
| O=c1cc(-c2ccc(O)cc2)oc2c(O)c(O)cc(O[C@@H]3O[C@H](CO)[C@@H](O)[C@H](O)[C@H]3O)c12 | 63 | 86 | – |
| CC(=O)OC[C@H]1O[C@@H](Oc2c(-c3ccc(O)c(O)c3)oc3cc(O)cc(O)c3c2=O)[C@H](O)[C@@H](O)[C@@H]1O | 51 | 65 | – |
| C[C@H]1O[C@@H](OC[C@H]2O[C@@H](Oc3c(-c4ccc(O)cc4)oc4cc(O)cc(O)c4c3=O)[C@H](O)[C@@H](O)[C@@H]2O)[C@@H](O)[C@@H](O)[C@@H]1O | 68 | 85 | – |
| COc1ccc(-c2oc3cc(O)cc(O)c3c(=O)c2O[C@@H]2O[C@H](CO[C@@H]3O[C@H](C)[C@@H](O)[C@H](O)[C@@H]3O)[C@@H](O)[C@H](O)[C@H]2O)cc1O | 40 | 63 | – |
| O=c1cc(-c2ccc(O)cc2)oc2cc(O)cc(O)c12 [APIGENIN] | 45 | 65 | – |
| O=c1c(O)c(-c2ccc(O)cc2)oc2cc(O)cc(O)c12 [KAEMPFEROL] | – | – | 1.6 |
| O=c1c(O)c(-c2ccc(O)c(O)c2)oc2cc(O)cc(O)c12 [QUERCETIN] | – | – | 5.3 |
| C[C@@H]1O[C@@H](Oc2c(-c3ccc(O)c(O)c3)oc3cc(O)cc(O)c3c2=O)[C@H](O)[C@H](O)[C@H]1O [QUERCITRIN] | 56 | 67 | – |
